Bioassay records from PubChem BioAssay.
SENP6 inh – SENP6 protease inhibition. inhibition, % at 10 µM. Recombinant SENP6 catalytic domain, aminoluciferin luminescence. 330,000 compounds, 1.8% hits. Q9GZR1;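 active means inhibition above about 50% at the single tested dose, limit read from the data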;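 further: plate controls were DMSO wells with enzyme for no effect and DMSO wells lacking enzyme for full effect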
SENP8 block-1 – inhibitors of human SENP8 protease | Q96LD8 | recombinant SENP8, Nedd8 substrate fluorescence | inhibition, % at 20 µM | 360,000 compounds, 0.64% hits; in the data active means inhibition mostly above about 40%, no sharp cut-off; inactive means mostly below about 27%
Target sequence (Q96LD8 whole entry, looked up): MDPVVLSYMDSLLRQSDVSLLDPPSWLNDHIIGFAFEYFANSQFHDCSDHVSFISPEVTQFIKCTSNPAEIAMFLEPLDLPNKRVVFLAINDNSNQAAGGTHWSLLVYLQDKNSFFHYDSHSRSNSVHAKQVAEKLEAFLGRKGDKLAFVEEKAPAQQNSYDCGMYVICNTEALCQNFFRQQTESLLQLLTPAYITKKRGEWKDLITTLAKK
SENP8 block-2 – blocks the human protease SENP8. 330,000 compounds, 1.2% hits. purified SENP8, Z-RLRGG-aminoluciferin cleavage, luminescence. Q96LD8. AID 2540. inhibition, % at 10 µM; in the data active means inhibition above about 50%
Apaf-1 inh – human Apaf-1 inhibition; O14727; reconstituted apoptosome caspase-3 activity, DEVD-Rh110 fluorescence; inhibition, % at 20 µM; 330,000 compounds, 0.71% hits; AID 489030; active means inhibition of at least 40% at 20 µM;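 further: plate controls were DMSO wells for no effect and DEVD-CHO caspase inhibitor wells for full effect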
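Material: reconstituted apoptosome with Apaf-1, cytochrome c, caspase-9, procaspase-3, dATP; medium: pH 7.5 Hepes buffer with CHAPS, BSA, DTT; also added: cytochrome c and DEVD-Rh110 substrate; timing: 30 min plus 50 min, RT; signal: Rh110 fluorescence intensity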
SENP7 inh – SENP7 protease inhibition | recombinant SENP7, Z-RLRGG-aminoluciferin luminescence, 40 min | inhibition, % at 5 µM | 330,000 compounds, 1.5% hits | AID 434973;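 active means inhibition above about 50% at the single test dose, limit read from the data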;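 further: plate controls were DMSO with enzyme for no effect and no enzyme buffer wells for full effect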
UBC13 inh – blocks human UBC13 polyubiquitin chain formation; TR-FRET; inhibition, % at 20 µM; 330,000 compounds, 0.47% hits; AID 485273; in the data active means inhibition above about 45%, passing the limit was not always enough
Target sequence (P61088 whole entry, looked up): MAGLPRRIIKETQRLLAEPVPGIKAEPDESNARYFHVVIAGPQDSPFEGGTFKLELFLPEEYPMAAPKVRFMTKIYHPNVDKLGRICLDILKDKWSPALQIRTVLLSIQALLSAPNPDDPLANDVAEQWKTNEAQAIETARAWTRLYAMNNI
SENP8 confirm – confirmation of human SENP8 protease inhibitors. inhibition, % at 12.5 µM. Recombinant SENP8, Z-RLRGG-aminoluciferin luminescence, 60 min. 6,200 compounds, 40% hits. shares compounds with SENP7 inh. AID 488912;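 active means mean inhibition across replicates above about 50%, limit read from the data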
SENP6 confirm – confirmation of human SENP6 protease inhibitors; recombinant SENP6, Z-RLRGG-aminoluciferin luminescence; inhibition, % at 12.5 µM; 6,200 compounds, 58% hits; shares compounds with SENP7 inh
SENP7 conf – confirmation of human SENP7 protease inhibitors | recombinant SENP7, Z-RLRGG-aminoluciferin luminescence, 40 min | inhibition, % at 12.5 µM | 6,200 compounds, 69% hits | shares compounds with SENP7 inh
Casp3 SENP sel – inhibits human caspase-3 in SENP selectivity test | 6,200 compounds, 60% hits | inhibition, % at 12.5 µM | purified caspase-3, Z-DEVD-aminoluciferin luminescence, 60 min | shares compounds with SENP7 inh;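 active means mean inhibition above about 50%, limit read from the data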;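 further: plate controls were enzyme with DMSO for no effect and wells without caspase-3 for full effect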
Target sequence (P42574 28-227 limits assumed): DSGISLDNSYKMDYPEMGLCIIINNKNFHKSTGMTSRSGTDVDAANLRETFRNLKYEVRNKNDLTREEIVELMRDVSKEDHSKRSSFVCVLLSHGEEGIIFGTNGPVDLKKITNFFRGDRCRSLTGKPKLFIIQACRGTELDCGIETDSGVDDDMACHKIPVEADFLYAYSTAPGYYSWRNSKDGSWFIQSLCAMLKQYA
SENP luc ctr – luminescence interference (SENP counter-screen); inhibition, % at 12.5 µM; shares compounds with SENP7 inh; AID 488919; 6,200 compounds, 39% hits; Pre-incubated SENP8/Z-RLRGG-aminoluciferin, luciferase luminescence interference;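 active means mean inhibition above about 50% when retested at one dose, limit read from the data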;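 further: plate controls were DMSO wells with completed reaction for no effect and substrate without enzyme for full effect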
* marks the source's active call; other numbers are inactive results; nt = no result shown. Rows were chosen to be rich in hits. Some 3.1% of all compounds tested hit in one or more screens of this group.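 How the source made its calls, unless noted: active means mean inhibition above about 50% in the one-dose retest (limit read from the data); inactive means the rest.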

SMILES	SENP6 inh	SENP8 block-1	SENP8 block-2	Apaf-1 inh	SENP7 inh	UBC13 inh	SENP8 confirm	SENP6 confirm	SENP7 conf	Casp3 SENP sel	SENP luc ctr
C=CCSc1nnc(-c2ccc(Cl)cc2Cl)o1	60*	12	31	-4	57*	18	18	48	77*	56*	39
CC(=O)c1cccc(NC(=O)c2cnn3ccccc23)c1	57*	16	44	-10	41	1	40	39	78*	78*	56*
O=C([C@H]1O[C@@H](n2ccc(=O)[nH]c2=O)[C@H](O)[C@@H]1O)N1CCN(c2ccc(Cl)cn2)CC1	nt	-116	nt	nt	nt	nt	nt	nt	nt	nt	nt
c1ccc(CSc2ncnc3c2cnn3-c2ccccc2)cc1	71*	-5	54*	3	72*	17	9	7	19	5	8
c1ccc(-c2nc(C3CCCCC3)no2)cc1	59*	13	12	-154	34	5	-5	-1	57*	13	5
CC(=O)c1ccc(S(=O)(=O)NCCOc2ccccc2)cc1	nt	7	nt	nt	nt	nt	nt	nt	nt	nt	nt
Nc1ccc2c(c1)C(=O)c1ccccc1C2=O	53*	9	31	3	4	-67	55*	50*	80*	54*	8
COCc1nc2oc3ccc(C)cc3c(=O)c2cc1C(=O)OC	29	-148	2	3	23	10	nt	nt	nt	nt	nt
CCOC1=C2[C@H](c3ccccc3)N(S(=O)(=O)c3ccc(C)cc3)C(C(C)(C)C)[C@H]2C(C#N)(C#N)C(C#N)(C#N)C1 (stereo partly drawn)	nt	6	nt	nt	nt	nt	nt	nt	nt	nt	nt
CCOC(=O)c1cc2c(=Cc3ccc(N(C)C)cc3)c3ccccc3n2[n+]1C	nt	91*	nt	nt	nt	nt	nt	nt	nt	nt	nt
Cc1ccc(C(=O)Nc2cccc3cccnc23)cc1C	69*	-7	51*	6	63*	5	43	63*	86*	43	40
CCOC(=O)N1CCN(C(=O)C[C@@H]2C[C@@]3(C(=O)OC)CC(C)(C)CC=C3N(Cc3ccccc3)C2=O)CC1	nt	12	nt	nt	nt	nt	nt	nt	nt	nt	nt
O=C(Nc1ccc(Cl)cc1Cl)C1=Cc2ccccc2OC1	43	-83	38	1	51*	3	-19	27	31	34	0
Cc1ccc(S(=O)(=O)N2[C@@H](CO)CO[C@H]2CC(=O)c2cccc3ccccc23)cc1	nt	20	nt	nt	nt	nt	nt	nt	nt	nt	nt
Cc1ccc(C(=O)/C=C/Nc2ccccn2)cc1	95*	-220	93*	8	97*	4	94*	98*	102*	96*	62*
Nc1nn(-c2cccc(F)n2)cc1-c1ccccc1	87*	7	84*	2	92*	1	-28	81*	97*	83*	27
CC(C)CCN1C(=O)c2ccccc2C1c1nnnn1-c1ccc2c(c1)OCCO2 (stereo not drawn)	nt	6	nt	nt	nt	nt	nt	nt	nt	nt	nt
N#C/C(=C\c1c(Cl)cccc1Cl)c1nc2ccccc2[nH]1	-15	-300	2	13	1	2	nt	nt	nt	nt	nt
COc1ccc(-c2cc(-c3cc(F)ccc3O)[nH]n2)cc1OC	72*	-7	69*	0	83*	24	86*	84*	95*	36	83*
O=C1NC[C@@H](CCCCN2C[C@H](Cc3ccc(O)cc3)N(Cc3ccccc3)C(=O)C2=O)N(Cc2ccccc2)C1=O	nt	12	nt	nt	nt	nt	nt	nt	nt	nt	nt
Cc1c(Cl)ccc2sc(NC(=O)c3ccco3)nc12	67*	-212	78*	4	86*	1	35	86*	72*	54*	20
COc1ccc(-c2cn3c4c(sc3n2)CCCC4)cc1	57*	17	46	23	53*	8	69*	68*	89*	54*	39
CC(=O)Nc1ccc(S(=O)(=O)NCC(=O)OCC(=O)NCCc2ccccc2)cc1	nt	3	nt	nt	nt	nt	nt	nt	nt	nt	nt
CN1/C(=C\C(=O)c2cccs2)Sc2ccccc21	86*	-497	82*	-14	-4	-10	91*	90*	100*	92*	92*
Cc1ccc(C(=O)Nc2ccc3c(c2)CCC3)o1	82*	9	68*	-6	80*	2	72*	68*	92*	82*	78*
SMILES	SENP6 inh	SENP8 block-1	SENP8 block-2	Apaf-1 inh	SENP7 inh	UBC13 inh	SENP8 confirm	SENP6 confirm	SENP7 conf	Casp3 SENP sel	SENP luc ctr
Cc1ccc([N+](=O)[O-])cc1N/C=C1\CCc2ccccc2C1=O	79*	-56	9	32	33	-24	5	1	-12	1	-5
CC(=O)Nc1ccc(/C=C2\Sc3ccccc3C2=O)cc1	67*	-96	46	1	83*	-7	nt	nt	nt	nt	nt
O=C(NNC(=O)c1ccc2ccccc2c1O)c1cccs1	26	-196	9	-5	-2	-2	nt	nt	nt	nt	nt
CCNC(=O)C1CCCN(Cc2cc(C(F)(F)F)ccc2Cl)CC1 (stereo not drawn)	nt	20	nt	nt	nt	nt	nt	nt	nt	nt	nt
Cc1ccc(NC(=O)c2cc3ccccc3oc2=O)cc1S(=O)(=O)N(C)C	36	9	25	11	73*	-1	22	25	17	39	7
CCC(CC)C(C(=O)NCc1ccccc1)N1CCN(CCN2CCOCC2)CC1 (stereo not drawn)	nt	14	nt	nt	nt	nt	nt	nt	nt	nt	nt
O=C(N/N=C/C(Br)=C/c1ccccc1)c1n[nH]c2c1CCC2	1	-4	12	19	1	-14	nt	nt	nt	nt	nt
COc1ccc(NC(=O)c2cccs2)cc1	60*	38	16	4	31	-3	34	31	74*	79*	62*
Cc1nc(-c2ccc([N+](=O)[O-])cc2)sc1C(=O)O	91*	-7	92*	-2	97*	-11	11	7	101*	97*	93*
Oc1ccc(C[C@H]2CNC(=S)N2CC2CCCN2C[C@H](Cc2ccccc2)N2C[C@H](Cc3ccc(O)cc3)N(CC3CCCCC3)C2=S)cc1 (stereo partly drawn)	nt	20	nt	nt	nt	nt	nt	nt	nt	nt	nt
NNC(=O)c1cccc(COc2ccc3c(c2)CCC3)c1	69*	16	44	14	17	-3	68*	61*	88*	45	86*
Cc1nc(Nc2nc3ccccc3o2)nc2c1CCC2	77*	13	39	-9	72*	18	33	60*	86*	75*	8
CSc1nsc2nc(=O)c(/C=C3\C=Nc4ccccc43)c(N)n12	86*	-7	72*	1	39	-4	69*	72*	92*	41	76*
